Values after ≈ are worked out from the molar mass of the structure shown. Active and inactive are the calls of the source. The calls are words filed in the database; no cut-off is given here.
What was measured:
Homo sapiens [1] = species: Homo sapiens; experiment: Inhibition of RYR-1 R614C mutant (unknown origin) expressed in cells assessed as inhibition of store overload-induced Ca2+ release after 3 mins by microscopic analysis; format: cell-based; conditions: dose microM 0.1-10, time 3.0 min
Homo sapiens [2] = species: Homo sapiens; experiment: Inhibition of RYR-1 R614C mutant (unknown origin) expressed in cells assessed as inhibition of store overload-induced Ca2+ release at 3 uM after 3 mins by fura-2AM dye based microscopic analysis relative to control; format: cell-based
Homo sapiens [3] = species: Homo sapiens; experiment: Inhibition of RYR-1 R614C mutant (unknown origin) expressed in cells assessed as inhibition of store overload-induced Ca2+ release at 0.1 uM after 3 mins by fura-2AM dye based microscopic analysis relative to control; format: cell-based
Homo sapiens [4] = species: Homo sapiens; experiment: Inhibition of RYR-1 R614C mutant (unknown origin) expressed in cells assessed as inhibition of store overload-induced Ca2+ release at 10 uM after 3 mins by fura-2AM dye based microscopic analysis relative to control; format: cell-based
[5] = target: Acetylcholinesterase (Electrophorus electricus) (UniProt O42275); experiment: Inhibition of electric eel AChE at 5 uM using acetylthiocholine iodide as substrate preincubated with enzyme for 30 mins followed by substrate addition and measured for 10 mins by Ellman's method relative to control; conditions: time 40.0 min
Summary of the method: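 Electrophorus electricus AChE at 0.25 U/mL, with 60 µM DTNB in 0.05 M phosphate buffer pH 8, was incubated 30 min with the DMSO-dissolved inhibitor. The reaction was then started with 1.5 mM acetylthiocholine iodide and read at 412 nm for 10 min. Percent inhibition was taken from reaction rates versus control, from three experiments run in triplicate.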

[6] = Kinetic aqueous solubility of the compound in PBS at pH 7.4 by turbidimetric analysis; format: physicochemical; conditions: read-out: Kinetic_solubility
Summary of the method: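 Turbidimetric kinetic solubility: DMSO stocks were diluted 100-fold into PBS pH 7.4, giving eight final concentrations (1.6–200 mM as printed). After 2 h incubation, absorbance was read at 540 nm. Wells above blank mean + 3 SD counted as turbid, and the highest clear concentration was taken as the solubility.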

Homo sapiens [7] = species: Homo sapiens; experiment: Inhibition of RYR-1 R614C mutant (unknown origin) expressed in cells assessed as inhibition of store overload-induced Ca2+ release at 3 uM after 3 mins by fura-2AM dye based microscopic analysis; format: cell-based
Homo sapiens [8] = species: Homo sapiens; experiment: Inhibition of RYR-1 R614C mutant (unknown origin) expressed in cells assessed as inhibition of store overload-induced Ca2+ release at 0.1 uM after 3 mins by fura-2AM dye based microscopic analysis; format: cell-based
Homo sapiens [9] = species: Homo sapiens; experiment: Inhibition of RYR-1 R614C mutant (unknown origin) expressed in cells assessed as inhibition of store overload-induced Ca2+ release at 10 uM after 3 mins by fura-2AM dye based microscopic analysis; format: cell-based
Mus musculus [10] = experiment: Cognitive enhancing effect in SPF grade FAD mouse assessed as reduction in mean escape latency time at 3.2 mg/kg, ip measured on day 3 by Morris water maze test (reference value: 35.59 sec); format: functional; conditions: time 3 day
Summary of the method: (§1)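 Mixed-sex FAD mice, 5 months old at dosing, given 3.2 mg/kg intraperitoneally in DMSO (1.12 mg/ml) daily for 30 days; controls got the same volume of DMSO. Morris water maze training started after dosing. Mice entered the water facing the wall from four entry points in turn, and time to find and climb the platform was recorded. Data are mean ± SD, analysed by ANOVA.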

Mus musculus [11] = experiment: Improvement in learning and spatial memory in SPF grade FAD mouse assessed as swimming time on target zone at 3.2 mg/kg, ip measured 24 hrs post trial training by probe test (reference value: 23.1 +/- 1.1 %); format: functional
Mus musculus [12] = experiment: Cognitive enhancing effect in SPF grade FAD mouse assessed as reduction in mean escape latency time at 3.2 mg/kg, ip measured on day 4 by Morris water maze test (reference value: 31.99 sec); format: functional; conditions: time 4 day; summary of the method: as §1
Mus musculus [13] = experiment: Cognitive enhancing effect in SPF grade FAD mouse assessed as reduction in mean escape latency time at 3.2 mg/kg, ip measured on day 2 by Morris water maze test (reference value: 36.72 sec); format: functional; conditions: time 2 day; summary of the method: as §1
[14] = Toxicity in SPF grade FAD mouse assessed as effect on body weight at 3.2 mg/kg, ip administered for 30 consecutive days; format: organism-based; conditions: in vivo, 720 h, time 30 day
Summary of the method: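 Mixed-sex FAD mice, 5 months old, were given 3.2 mg/kg/day intraperitoneally in DMSO (1.12 mg/ml) for 30 consecutive days; controls received the same volume of DMSO. Body weight was measured daily during dosing and reported as mean ± SD (n = 7).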

Chain of Acetylcholinesterase (Electrophorus electricus) (O42275 24-633 limits assumed): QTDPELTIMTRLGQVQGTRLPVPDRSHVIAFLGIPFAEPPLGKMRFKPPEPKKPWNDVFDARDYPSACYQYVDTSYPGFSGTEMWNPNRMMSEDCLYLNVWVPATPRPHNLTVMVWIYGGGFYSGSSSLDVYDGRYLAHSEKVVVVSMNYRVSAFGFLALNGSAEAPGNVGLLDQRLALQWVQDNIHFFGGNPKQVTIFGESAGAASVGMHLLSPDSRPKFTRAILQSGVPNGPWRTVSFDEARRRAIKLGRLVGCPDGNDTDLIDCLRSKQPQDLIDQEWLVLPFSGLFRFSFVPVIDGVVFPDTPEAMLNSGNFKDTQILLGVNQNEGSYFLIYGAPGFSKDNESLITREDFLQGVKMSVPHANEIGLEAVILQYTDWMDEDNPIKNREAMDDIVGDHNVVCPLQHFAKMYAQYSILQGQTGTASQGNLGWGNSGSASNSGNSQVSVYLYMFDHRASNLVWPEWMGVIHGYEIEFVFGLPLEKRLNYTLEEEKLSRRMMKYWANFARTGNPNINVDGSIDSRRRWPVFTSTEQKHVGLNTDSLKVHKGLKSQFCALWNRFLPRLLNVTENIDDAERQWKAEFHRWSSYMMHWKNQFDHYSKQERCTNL

SMILES	inhibition (Homo sapiens [1])	inhibition (Homo sapiens [2])	inhibition (Homo sapiens [3])	inhibition (Homo sapiens [4])	further results
O=C(N/N=C/c1ccc(-c2ccc([N+](=O)[O-])cc2)o1)Nc1ccc(Br)cc1	Dose-dependent effect	31.3%	13.2%	52.9%	–
O=C(N/N=C/c1ccc(-c2ccc([N+](=O)[O-])cc2)o1)Nc1ccccc1Cl	Dose-dependent effect	25.1%	–	50.1%	–
O=C(NCc1ccccc1)N/N=C/c1ccc(-c2ccc([N+](=O)[O-])cc2)o1	Dose-dependent effect	23.1%	–	48.6%	–
O=C1CN(/N=C/c2ccc(-c3ccc([N+](=O)[O-])cc3)o2)C(=O)N1	Dose-dependent effect	73.1%	30.8%	94.2%	inhibition [5]: 0.1%
O=C(NCc1ccc(Cl)cc1)N/N=C/c1ccc(-c2ccc([N+](=O)[O-])cc2)o1	Dose-dependent effect	48.6%	27.1%	70.4%	–
O=C1CN(/N=C/c2ccc(-c3ccc([N+](=O)[O-])cc3)o2)C(O)=N1 [DANTROLENE]	–	–	–	–	solubility kinetic [6]: 560 µM (≈ 176 µg/mL)
COc1ccccc1NC(=O)N/N=C/c1ccc(-c2ccc([N+](=O)[O-])cc2)o1	Dose-dependent effect	–	–	30.6%	–
Cc1ccc(NC(=O)N/N=C/c2ccc(-c3ccc([N+](=O)[O-])cc3)o2)cc1	Dose-dependent effect	10.8%	–	29.5%	–
O=C(N/N=C/c1ccc(-c2ccc([N+](=O)[O-])cc2)o1)Nc1ccc([N+](=O)[O-])cc1	Dose-dependent effect	14.1%	–	32%	–
O=C(N/N=C/c1ccc(-c2ccc([N+](=O)[O-])cc2)o1)Nc1ccccc1OC(F)(F)F	Dose-dependent effect	20.4%	–	57.1%	–
Cc1cccc(NC(=O)N/N=C/c2ccc(-c3ccc([N+](=O)[O-])cc3)o2)c1	Dose-dependent effect	15.2%	10.7%	34.6%	–
O=C(NCc1ccc(C(F)(F)F)cc1)N/N=C/c1ccc(-c2ccc([N+](=O)[O-])cc2)o1	Dose-dependent effect	27.9%	19.7%	53.1%	–
Cc1ccccc1NC(=O)N/N=C/c1ccc(-c2ccc([N+](=O)[O-])cc2)o1	–	–	–	–	inhibition (Homo sapiens [7]): inactive; inhibition (Homo sapiens [8]): inactive; inhibition (Homo sapiens [9]): inactive; inhibition [5]: 18.2%
O=C(NCc1ccc(Cl)c(Cl)c1)N/N=C/c1ccc(-c2ccc([N+](=O)[O-])cc2)o1	Dose-dependent effect	25.3%	–	37.2%	–
O=C(NCc1ccc(Cl)cc1Cl)N/N=C/c1ccc(-c2ccc([N+](=O)[O-])cc2)o1	Dose-dependent effect	–	–	16.2%	inhibition [5]: 8.9%
O=C(N/N=C/c1ccc(-c2ccc([N+](=O)[O-])cc2)o1)c1cnc[nH]1	Dose-dependent effect	77.2%	31.5%	93.7%	Time (Mus musculus [10]): 25.12 s; Activity (Mus musculus [11]): 35.7%; Time (Mus musculus [12]): 16.23 s; Time (Mus musculus [13]): 29.89 s; solubility kinetic [6]: 580 µM (≈ 189 µg/mL); inhibition [5]: 24.8%; Activity [14]: Non-Toxic
CN(/N=C/c1ccc(-c2ccc([N+](=O)[O-])cc2)o1)C(=O)n1ccnc1	Dose-dependent effect	53.5%	23%	74.9%	–
O=C(NCc1cccc(Cl)c1Cl)N/N=C/c1ccc(-c2ccc([N+](=O)[O-])cc2)o1	Dose-dependent effect	–	–	30.6%	–
O=C(N/N=C/c1ccc(-c2ccc([N+](=O)[O-])cc2)o1)n1ccnc1	Dose-dependent effect	48.4%	26.1%	68.2%	–
O=C(N/N=C/c1ccc(-c2ccc([N+](=O)[O-])cc2)o1)Nc1ccccc1	Dose-dependent effect	35.8%	15.9%	93.9%	solubility kinetic [6]: 60 µM (≈ 21 µg/mL); inhibition [5]: 19.3%
O=C(N/N=C/c1ccc(-c2ccc([N+](=O)[O-])cc2)o1)Nc1ccccc1Br	Dose-dependent effect	38.5%	20.1%	67.1%	–
O=C(N/N=C/c1ccc(-c2ccc([N+](=O)[O-])cc2)o1)Nc1ccccc1C(F)(F)F	Dose-dependent effect	30.1%	12.6%	55.5%	–
O=C(NCc1cccc(F)c1)N/N=C/c1ccc(-c2ccc([N+](=O)[O-])cc2)o1	Dose-dependent effect	25.8%	–	72.1%	inhibition [5]: 33.6%
O=C(N/N=C/c1ccc(-c2ccc([N+](=O)[O-])cc2)o1)Nc1cccc(Br)c1	Dose-dependent effect	67.1%	26.7%	67.1%	–
O=C(NCc1ccccc1F)N/N=C/c1ccc(-c2ccc([N+](=O)[O-])cc2)o1	Dose-dependent effect	26.1%	–	44.6%	–
Cc1ccc(CNC(=O)N/N=C/c2ccc(-c3ccc([N+](=O)[O-])cc3)o2)cc1	Dose-dependent effect	–	–	35.4%	–
O=C(NCc1ccc(F)cc1)N/N=C/c1ccc(-c2ccc([N+](=O)[O-])cc2)o1	Dose-dependent effect	35.1%	23.6%	76.1%	–
CN(/N=C/c1ccc(-c2ccc([N+](=O)[O-])cc2)o1)C(=O)c1cncn1C	Dose-dependent effect	70.5%	24.5%	82.5%	solubility kinetic [6]: 480 µM (≈ 170 µg/mL); inhibition [5]: 14.3%
